Measured values taken from ChEMBL document CHEMBL1148440, “4-(tetralin-1-yl)- and 4-(naphthalen-1-yl)alkyl derivatives of 1-cyclohexylpiperazine as sigma receptor ligands with agonist sigma2 activity” (J Med Chem, 2004).
Values belong to the molecule of their own block, whether it stands above or below them.

Key:
[1] = biological target: T1, Serotonin 3 (5-HT3) receptor (Rattus norvegicus, UniProt P35563+Q9JJ16); test: In vitro binding affinity at serotonin 5-hydroxytryptamine 3 receptor in rat cortex by [3H]granisetron displacement.
T1 sequence (P35563 whole entry): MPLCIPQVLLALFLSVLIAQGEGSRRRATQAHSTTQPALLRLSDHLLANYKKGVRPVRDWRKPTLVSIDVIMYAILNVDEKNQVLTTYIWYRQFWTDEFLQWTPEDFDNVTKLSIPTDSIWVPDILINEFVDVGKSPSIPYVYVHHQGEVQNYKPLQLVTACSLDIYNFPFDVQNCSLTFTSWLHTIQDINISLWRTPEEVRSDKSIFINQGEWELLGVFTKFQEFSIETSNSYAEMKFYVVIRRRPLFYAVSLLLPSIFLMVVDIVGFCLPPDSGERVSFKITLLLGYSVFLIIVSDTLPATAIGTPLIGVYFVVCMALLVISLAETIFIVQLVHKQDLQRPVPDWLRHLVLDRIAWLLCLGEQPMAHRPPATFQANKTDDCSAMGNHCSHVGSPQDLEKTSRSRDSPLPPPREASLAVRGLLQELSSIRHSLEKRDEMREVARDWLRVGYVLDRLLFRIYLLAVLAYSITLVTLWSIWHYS
T1 sequence (Q9JJ16 whole entry): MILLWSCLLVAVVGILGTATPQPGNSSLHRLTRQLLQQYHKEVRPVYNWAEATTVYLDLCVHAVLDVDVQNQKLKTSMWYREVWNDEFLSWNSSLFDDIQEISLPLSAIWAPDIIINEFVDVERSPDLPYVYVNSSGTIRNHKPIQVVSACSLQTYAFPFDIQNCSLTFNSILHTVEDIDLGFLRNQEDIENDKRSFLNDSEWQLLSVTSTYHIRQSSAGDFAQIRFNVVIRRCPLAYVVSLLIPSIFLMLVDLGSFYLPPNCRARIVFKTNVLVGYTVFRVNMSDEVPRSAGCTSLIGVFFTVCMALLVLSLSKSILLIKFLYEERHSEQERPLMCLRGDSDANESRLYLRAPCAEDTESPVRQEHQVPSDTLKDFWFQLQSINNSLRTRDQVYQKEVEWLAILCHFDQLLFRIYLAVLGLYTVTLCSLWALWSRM
Summary of the method: (§1)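 Competition binding was run with radioligand displacement: [3H]spiroperidol for D2-like, [3H]prazosin for α1 and [3H]granisetron for 5-HT3. D2 values are the mean of three independent experiments.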

[2] = biological target: T2, Adrenergic receptor alpha-1 (Rattus norvegicus, UniProt P15823+P23944+P43140); test: In vitro binding affinity at alpha-1 adrenergic receptor in rat cortex by [3H]prazosin displacement.; summary of the method: as §1
T2 sequence (P15823 whole entry): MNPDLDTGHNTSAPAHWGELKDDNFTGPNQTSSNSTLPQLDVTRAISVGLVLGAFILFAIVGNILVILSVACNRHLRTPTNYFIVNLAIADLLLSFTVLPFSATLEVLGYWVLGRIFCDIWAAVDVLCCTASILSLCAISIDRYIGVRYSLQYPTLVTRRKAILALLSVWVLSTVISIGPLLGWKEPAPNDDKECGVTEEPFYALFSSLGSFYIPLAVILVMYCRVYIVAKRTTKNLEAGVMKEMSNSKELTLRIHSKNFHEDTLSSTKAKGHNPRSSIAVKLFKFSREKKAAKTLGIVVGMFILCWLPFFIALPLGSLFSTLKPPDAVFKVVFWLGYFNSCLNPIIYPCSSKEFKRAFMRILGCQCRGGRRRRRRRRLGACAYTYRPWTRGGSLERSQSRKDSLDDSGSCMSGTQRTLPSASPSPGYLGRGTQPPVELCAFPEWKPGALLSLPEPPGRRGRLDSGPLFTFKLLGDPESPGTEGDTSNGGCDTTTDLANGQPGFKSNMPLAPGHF
T2 sequence (P23944 whole entry): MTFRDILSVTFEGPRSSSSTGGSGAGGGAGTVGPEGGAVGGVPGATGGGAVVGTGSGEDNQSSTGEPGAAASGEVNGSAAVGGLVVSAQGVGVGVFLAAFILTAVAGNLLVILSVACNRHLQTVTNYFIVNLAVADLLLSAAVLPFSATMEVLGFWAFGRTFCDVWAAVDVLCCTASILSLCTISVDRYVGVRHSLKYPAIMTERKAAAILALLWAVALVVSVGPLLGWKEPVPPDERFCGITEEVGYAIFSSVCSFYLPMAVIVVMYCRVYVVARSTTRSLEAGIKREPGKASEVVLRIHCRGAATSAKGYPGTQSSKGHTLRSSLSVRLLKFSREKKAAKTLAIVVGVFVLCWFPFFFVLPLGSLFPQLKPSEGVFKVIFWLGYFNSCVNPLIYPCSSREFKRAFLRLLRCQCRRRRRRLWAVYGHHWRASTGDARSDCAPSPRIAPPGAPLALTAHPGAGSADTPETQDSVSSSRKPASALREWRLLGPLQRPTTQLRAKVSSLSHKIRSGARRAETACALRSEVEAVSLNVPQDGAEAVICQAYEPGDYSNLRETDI
T2 sequence (P43140 whole entry): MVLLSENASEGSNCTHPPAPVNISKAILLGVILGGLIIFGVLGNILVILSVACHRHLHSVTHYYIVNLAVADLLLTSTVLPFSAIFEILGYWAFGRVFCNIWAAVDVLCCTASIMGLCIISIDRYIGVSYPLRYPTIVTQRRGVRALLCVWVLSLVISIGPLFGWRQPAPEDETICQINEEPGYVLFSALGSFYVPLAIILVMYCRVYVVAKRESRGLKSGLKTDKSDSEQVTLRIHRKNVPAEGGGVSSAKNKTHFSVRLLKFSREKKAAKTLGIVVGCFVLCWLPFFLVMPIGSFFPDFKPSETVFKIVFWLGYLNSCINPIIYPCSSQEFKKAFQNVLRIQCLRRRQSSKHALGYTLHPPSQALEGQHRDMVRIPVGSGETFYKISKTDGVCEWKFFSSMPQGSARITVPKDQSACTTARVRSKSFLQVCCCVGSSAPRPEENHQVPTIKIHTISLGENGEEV

[3] = biological target: D(2) dopamine receptor (Rattus norvegicus, UniProt P61169); test: In vitro binding affinity at Dopamine receptor D2 in rat striatum by [3H]spiroperidol displacement.; format: tissue-based; summary of the method: as §1
[4] = species: Cavia porcellus; test: Inhibition of electrically stimulated contractions of the isolated guinea pig badder.; format: functional
[5] = biological target: Sigma 2 receptor; test: In vitro binding affinity at opioid sigma-2 receptor in rat liver membranes by [3H]-DTG displacement in the presence of 1 uM (+)-pentazocine.; format: cell membranes, Membrane
[6] = biological target: Sigma non-opioid intracellular receptor 1 (Homo sapiens) (UniProt Q99720); test: Binding affinity ratio of sigma 2 receptor to that of sigma 1 receptor
Summary of the method: (§2)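 Sigma-1 binding used guinea pig brain membranes without cerebellum with (+)-[3H]pentazocine. […] IC50 came from 6–9 drug concentrations in two or three experiments with duplicate samples, then converted to apparent Ki. Ratios are computed from these Ki values.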

[7] = species: Cavia porcellus; test: Inhibition of electrically stimulated contractions of the isolated guinea pig badder at 30 uM.; format: functional
[8] = biological target: Sigma non-opioid intracellular receptor 1 (Homo sapiens) (UniProt Q99720); test: Binding affinity ratio of sigma 1 receptor to that of sigma 2 receptor; summary of the method: as §2
[9] = biological target: Sigma 2 receptor; test: In vitro binding affinity at opioid sigma-2 receptor in rat liver membranes by [3H]DTG displacement in the presence of 1 uM (+)-pentazocine.; format: cell membranes, Membrane

Sequence of D(2) dopamine receptor (P61169 whole entry): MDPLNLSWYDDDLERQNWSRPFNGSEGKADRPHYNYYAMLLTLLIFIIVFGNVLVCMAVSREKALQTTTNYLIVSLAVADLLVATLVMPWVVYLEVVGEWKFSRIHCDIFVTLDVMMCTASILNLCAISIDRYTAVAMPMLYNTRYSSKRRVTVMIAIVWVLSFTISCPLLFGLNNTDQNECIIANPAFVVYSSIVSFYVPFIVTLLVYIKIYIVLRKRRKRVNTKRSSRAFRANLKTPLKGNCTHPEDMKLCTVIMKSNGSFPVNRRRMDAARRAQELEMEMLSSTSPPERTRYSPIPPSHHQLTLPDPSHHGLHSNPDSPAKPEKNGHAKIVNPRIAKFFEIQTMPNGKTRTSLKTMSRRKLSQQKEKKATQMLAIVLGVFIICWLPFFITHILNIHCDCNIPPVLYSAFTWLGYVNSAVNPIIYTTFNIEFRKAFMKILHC
Sequence of Sigma non-opioid intracellular receptor 1 (Homo sapiens) (Q99720 whole entry): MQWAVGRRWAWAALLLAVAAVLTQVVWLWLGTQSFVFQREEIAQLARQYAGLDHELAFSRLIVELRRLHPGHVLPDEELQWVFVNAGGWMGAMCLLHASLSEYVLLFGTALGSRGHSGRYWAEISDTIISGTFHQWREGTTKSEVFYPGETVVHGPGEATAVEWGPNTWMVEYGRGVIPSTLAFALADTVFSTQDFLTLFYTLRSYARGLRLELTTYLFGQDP

Structure (SMILES): COc1cccc2c1CCCC2CN1CCN(C2CCCCC2)CC1 (stereo unspecified)
Ki [1]: > 700 nM
Ki [2]: > 7.5 µM
Ki [3]: 4260 nM
EC50 [4]: 11.5 µM
Ki [5]: 16.4 nM
Ratio [6]: 53

Structure (SMILES): c1ccc(CCN2CCCCC2)cc1
Ki [1]: > 700 nM
Ki [2]: > 7.5 µM
inhibition at 30 µM [7]: 41%
Ki [5]: 194 nM
Ratio [8]: 1.6

Structure (SMILES): COc1cccc2c1CCCC2N1CCN(C2CCCCC2)CC1 (stereo unspecified)
Ki [1]: > 700 nM
Ki [2]: > 7.5 µM
Ki [3]: 1160 nM
EC50 [4]: 6.97 µM
Ki [9]: 7.9 nM
Ratio [6]: 20

Structure (SMILES): COc1cccc2c1CCCC2CCN1CCN(C2CCCCC2)CC1 (stereo unspecified)
Ki [1]: > 700 nM
Ki [2]: > 7.5 µM
Ki [3]: 1620 nM
EC50 [4]: 16.1 µM
Ki [5]: 21.1 nM
Ratio [6]: 13

Structure (SMILES): COc1cccc2c(CCCN3CCN(C4CCCCC4)CC3)cccc12
Ki [1]: > 700 nM
Ki [2]: > 7.5 µM
Ki [5]: 9.24 nM

Structure (SMILES): c1ccc2c(CCCCCN3CCN(C4CCCCC4)CC3)cccc2c1
EC50 [4]: 2.95 µM
Ki [5]: 0.57 nM
Ratio [8]: 4.2

Structure (SMILES): c1ccc2c(CCCN3CCN(C4CCCCC4)CC3)cccc2c1
Ki [1]: > 700 nM
Ki [2]: > 7.5 µM
EC50 [4]: 1.82 µM
Ki [5]: 0.69 nM
Ratio [8]: 3.1

Structure (SMILES): Cc1ccccc1NC(=N)Nc1ccccc1C [DITOLYLGUANIDINE]
EC50 [4]: 6.9 µM

Structure (SMILES): c1ccc2c(CCCCN3CCN(C4CCCCC4)CC3)cccc2c1
Ki [1]: > 700 nM
Ki [2]: > 7.5 µM
Ki [5]: 30.5 nM
Ratio [6]: 139

Structure (SMILES): COc1cccc2c1CCCC2CCCCCCN1CCN(C2CCCCC2)CC1 (stereo unspecified)
Ki [1]: > 700 nM
Ki [2]: > 7.5 µM
Ki [3]: 3480 nM
EC50 [4]: 25.3 µM
Ki [5]: 103 nM
Ratio [6]: 34

Other lines, results leading:

Ki [1]: > 700 nM
Ki [2]: > 7.5 µM
Ki [5]: 14.6 nM
Structure (SMILES): c1ccc2c(c1)CCCC2CCCCN1CCN(C2CCCCC2)CC1 (stereo unspecified)

Ki [1]: > 700 nM
Ki [2]: > 7.5 µM
EC50 [4]: 1.75 µM
Ki [5]: 8.65 nM
Structure (SMILES): COc1cccc2c1CCC[C@H]2CCCN1CCN(C2CCCCC2)CC1

Ki [1]: > 700 nM
Ki [2]: > 7.5 µM
Ki [5]: 7.85 nM
Ratio [6]: 5.4
Structure (SMILES): c1ccc2c(c1)CCCC2CCCCCN1CCN(C2CCCCC2)CC1 (stereo unspecified)

Ki [1]: > 700 nM
Ki [2]: > 7.5 µM
Ki [3]: 2450 nM
EC50 [4]: 4.9 µM
Ki [5]: 0.35 nM
Ratio [8]: 4.3
Structure (SMILES): COc1cccc2c1CCCC2CCCCCN1CCN(C2CCCCC2)CC1 (stereo unspecified)

Ki [1]: > 700 nM
Ki [2]: > 7.5 µM
Ki [5]: 5.42 nM
Ratio [6]: 15
Structure (SMILES): COc1ccc2c(c1)CCCC2CCCN1CCN(C2CCCCC2)CC1 (stereo unspecified)

Ki [1]: > 700 nM
Ki [2]: > 7.5 µM
Ki [3]: 479 nM
Ki [5]: 1.22 nM
Ratio [8]: 7.4
Structure (SMILES): COc1ccc2c(c1)C(CCCN1CCN(C3CCCCC3)CC1)CCC2 (stereo unspecified)

Ki [1]: > 700 nM
Ki [2]: > 7.5 µM
Ki [5]: 0.68 nM
Ratio [6]: 1.1
Structure (SMILES): c1ccc2c(c1)CCCC2CCCN1CCN(C2CCCCC2)CC1 (stereo unspecified)

Ki [1]: > 700 nM
Ki [2]: > 7.5 µM
EC50 [4]: 1.5 µM
Ki [5]: 2.09 nM
Structure (SMILES): COc1cccc2c1CCC[C@@H]2CCCN1CCN(C2CCCCC2)CC1

Ki [1]: > 700 nM
Ki [2]: > 7.5 µM
Ki [3]: 604 nM
EC50 [4]: 2.62 µM
Ki [5]: 0.34 nM
Structure (SMILES): COc1cccc2c1CCCC2CCCN1CCN(C2CCCCC2)CC1 (stereo unspecified)

Ki [1]: > 700 nM
Ki [2]: > 7.5 µM
Ki [5]: 1.12 nM
Ratio [6]: 1.6
Structure (SMILES): Oc1ccc2c(c1)CCCC2CCCN1CCN(C2CCCCC2)CC1 (stereo unspecified)

Ki [1]: > 700 nM
Ki [2]: > 7.5 µM
Ki [3]: 3670 nM
EC50 [4]: 9.94 µM
Ki [5]: 3.58 nM
Structure (SMILES): COc1cccc2c1CCCC2CCCCN1CCN(C2CCCCC2)CC1 (stereo unspecified)

Ki [1]: > 700 nM
Ki [2]: > 7.5 µM
Ki [5]: 2.66 nM
Structure (SMILES): Oc1cccc2c1CCCC2CCCN1CCN(C2CCCCC2)CC1 (stereo unspecified)
